{"data": "Results of several laboratories", "target": "Serine/threonine-protein kinase 17A (STK17A, Homo sapiens, UniProt Q9UEE5)", "Residues used in one study (Q9UEE5 1-414)": "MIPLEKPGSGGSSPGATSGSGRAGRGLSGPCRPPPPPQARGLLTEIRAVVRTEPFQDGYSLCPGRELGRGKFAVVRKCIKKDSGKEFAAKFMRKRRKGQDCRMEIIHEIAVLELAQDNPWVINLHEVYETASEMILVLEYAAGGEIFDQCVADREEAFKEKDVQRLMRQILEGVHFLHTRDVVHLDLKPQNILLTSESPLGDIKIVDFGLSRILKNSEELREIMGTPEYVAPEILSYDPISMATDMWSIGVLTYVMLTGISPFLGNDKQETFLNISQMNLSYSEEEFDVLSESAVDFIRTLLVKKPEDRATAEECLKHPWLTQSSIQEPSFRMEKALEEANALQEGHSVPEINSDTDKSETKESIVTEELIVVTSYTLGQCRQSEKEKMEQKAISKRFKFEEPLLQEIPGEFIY", "note": "Lines come from different studies, so protocols differ."}
{"Compound": "COc1ccnn2ncc(-c3ccnc(N(C)C)n3)c12", "test": "binding", "setting": "1 µM", "remaining binding [%]": 96}
{"Compound": "COc1cnc(Nc2cccc(S(N)(=O)=O)c2)nc1N1CCN(c2ccccc2)C(=O)C1", "test": "binding, competition with immobilised ligand", "setting": "1 µM", "remaining binding [%]": 98}
{"Compound": "C[C@H]1CCN(c2nccc(-c3cnn4ncccc34)n2)C1", "test": "binding", "setting": "1 µM", "remaining binding [%]": 13}
{"Compound": "CNC(=O)[C@@H]1CC[C@@H](n2c(-c3ccc4cnccc4c3)nc3ccc(C(=O)NCc4cccc(C(N)=O)c4)cc32)C1", "test": "binding, competition with immobilised ligand", "setting": "1 µM", "remaining binding [%]": 100}
{"Compound": "C[C@@H](c1ccc(-n2cnc3c(N)ncnc32)cc1)N1CCc2nn(C)c(Cc3ccccc3)c2C1=O", "test": "binding, competition with immobilised ligand", "setting": "0.1 µM", "remaining binding [%]": 91}
{"Compound": "O=C(NCC1CCOCC1)c1n[nH]cc1NC(=O)c1c(F)cccc1F", "test": "binding, competition with immobilised ligand", "setting": "1 µM", "remaining binding [%]": 94}
{"Compound": "COc1ccc2c(O[C@@H]3C[C@H]4C(=O)N[C@]5(C(=O)O)CC5/C=C\\CCCCC[C@H](NC(=O)OC5CCCC5)C(=O)N4C3)cc(-c3csc(NC(=O)C(C)C)n3)nc2c1C (stereo partly shown)", "test": "cell-free assay, competition with immobilised ligand", "setting": "1 µM", "remaining binding [%]": 99}
{"Compound": "N[C@H]1CCN(c2nccc(-c3cnn4ncccc34)n2)C1", "test": "binding", "setting": "1 µM", "remaining binding [%]": 100}
{"Compound": "Cc1cnc(Nc2ccc(C(=O)N3CCC(N4CCCC4)CC3)cc2)nc1-c1cc2ccccc2s1", "test": "binding, competition with immobilised ligand", "setting": "1 µM", "remaining binding [%]": 0.1}
{"Compound": "FC(F)(F)Oc1cccc(-c2cnc3ccc(-c4ccncc4)nn23)c1", "test": "cell-free assay, competition with immobilised ligand", "setting": "5 µM", "remaining binding [%]": 12}
{"Compound": "CSc1cccnc1N1CCN(Cc2nc3ccccc3[nH]2)CC1", "test": "cell-free assay, competition with immobilised ligand", "setting": "1 µM", "remaining binding [%]": 98}
{"Compound": "Cc1cnn2ncc(-c3ccnc(N(C)C)n3)c2c1", "test": "binding", "setting": "1 µM", "remaining binding [%]": 86}
{"Compound": "C[C@H](c1cccc(C#N)c1)n1cc(Cl)cc(C(N)=O)c1=N", "test": "cell-free assay, competition with immobilised ligand", "setting": "1 µM", "remaining binding [%]": 85}
{"Compound": "CN(C)c1nccc(-c2cnn3ncccc23)n1", "test": "binding", "setting": "1 µM", "remaining binding [%]": 76}
{"Compound": "O=C(c1ccc(Nc2ncc(Cl)c(-c3cc4ccccc4s3)n2)cc1)N1CCC(N2CCCC2)CC1", "test": "binding, competition with immobilised ligand", "setting": "1 µM", "remaining binding [%]": 0}
{"Compound": "C=CC(=O)N1CCC(C(=O)NCC(=O)N2CCN(c3nc(-c4cnc(N)nc4C(F)F)nc(N4CCOCC4)n3)CC2)CC1", "test": "binding, competition with immobilised ligand", "setting": "1 µM", "remaining binding [%]": 100}
{"Compound": "O=S(=O)(NC1CCC(c2cc(F)ccc2F)(S(=O)(=O)c2ccc(Cl)cc2)CC1)C(F)(F)F (stereo not shown)", "test": "cell-free assay, competition with immobilised ligand", "setting": "1 µM", "remaining binding [%]": 86}
{"Compound": "O=C(NCCCN1CCOCC1)c1ccc(Nc2nccc(-c3cc4ccccc4s3)n2)cc1", "test": "binding, competition with immobilised ligand", "setting": "1 µM", "remaining binding [%]": 0}
{"Compound": "c1cnn2ncc(-c3ccnc(N4CCC45COC5)n3)c2c1", "test": "binding", "setting": "1 µM", "remaining binding [%]": 100}
{"Compound": "Cn1nc(C(=O)NCc2ccc(C(=O)O)cc2)cc1-c1ccc2[nH]ccc2c1", "test": "cell-free assay, competition with immobilised ligand", "setting": "0.1 µM", "remaining binding [%]": 92}
{"Compound": "CN(C)c1nccc(-c2cnc3ncccn23)n1", "test": "binding", "setting": "1 µM", "remaining binding [%]": 100}
{"Compound": "C[C@@]1(Cc2ccc(C#N)cc2)C(=O)N(c2cc(Cl)cc(Cl)c2)c2ncc(C(=O)NC3(c4nc(C5CCC5)no4)CC3)n21", "test": "cell-free assay, competition with immobilised ligand", "setting": "1 µM", "remaining binding [%]": 91}
